These results are taken from ChEMBL document CHEMBL1145915, “Molecular model of the alpha(IIb)beta(3) integrin” (J Med Chem, 2003).

Chain of Integrin alpha-IIb/beta-3 (P05106 27-788 limits assumed): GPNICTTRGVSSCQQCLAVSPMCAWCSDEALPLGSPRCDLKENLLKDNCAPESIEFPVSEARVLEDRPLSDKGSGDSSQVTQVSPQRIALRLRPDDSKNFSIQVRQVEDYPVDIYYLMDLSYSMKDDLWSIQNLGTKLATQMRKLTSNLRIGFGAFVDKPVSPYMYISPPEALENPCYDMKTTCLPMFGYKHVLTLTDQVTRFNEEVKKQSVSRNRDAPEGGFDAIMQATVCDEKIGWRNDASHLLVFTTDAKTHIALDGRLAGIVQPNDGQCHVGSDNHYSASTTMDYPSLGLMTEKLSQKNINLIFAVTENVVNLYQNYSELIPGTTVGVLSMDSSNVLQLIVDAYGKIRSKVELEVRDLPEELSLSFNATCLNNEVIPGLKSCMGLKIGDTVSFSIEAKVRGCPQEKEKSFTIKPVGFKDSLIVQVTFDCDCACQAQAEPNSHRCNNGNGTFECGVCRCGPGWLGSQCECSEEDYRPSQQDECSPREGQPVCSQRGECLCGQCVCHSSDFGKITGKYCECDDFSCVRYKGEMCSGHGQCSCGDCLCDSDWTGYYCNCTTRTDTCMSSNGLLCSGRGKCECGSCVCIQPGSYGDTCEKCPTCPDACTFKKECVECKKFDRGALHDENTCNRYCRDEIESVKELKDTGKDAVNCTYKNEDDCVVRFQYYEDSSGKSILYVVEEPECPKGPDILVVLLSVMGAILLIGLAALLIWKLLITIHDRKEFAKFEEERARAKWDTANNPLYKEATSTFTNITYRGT
Chain of Integrin alpha-IIb/beta-3 (P08514 32-887 limits assumed): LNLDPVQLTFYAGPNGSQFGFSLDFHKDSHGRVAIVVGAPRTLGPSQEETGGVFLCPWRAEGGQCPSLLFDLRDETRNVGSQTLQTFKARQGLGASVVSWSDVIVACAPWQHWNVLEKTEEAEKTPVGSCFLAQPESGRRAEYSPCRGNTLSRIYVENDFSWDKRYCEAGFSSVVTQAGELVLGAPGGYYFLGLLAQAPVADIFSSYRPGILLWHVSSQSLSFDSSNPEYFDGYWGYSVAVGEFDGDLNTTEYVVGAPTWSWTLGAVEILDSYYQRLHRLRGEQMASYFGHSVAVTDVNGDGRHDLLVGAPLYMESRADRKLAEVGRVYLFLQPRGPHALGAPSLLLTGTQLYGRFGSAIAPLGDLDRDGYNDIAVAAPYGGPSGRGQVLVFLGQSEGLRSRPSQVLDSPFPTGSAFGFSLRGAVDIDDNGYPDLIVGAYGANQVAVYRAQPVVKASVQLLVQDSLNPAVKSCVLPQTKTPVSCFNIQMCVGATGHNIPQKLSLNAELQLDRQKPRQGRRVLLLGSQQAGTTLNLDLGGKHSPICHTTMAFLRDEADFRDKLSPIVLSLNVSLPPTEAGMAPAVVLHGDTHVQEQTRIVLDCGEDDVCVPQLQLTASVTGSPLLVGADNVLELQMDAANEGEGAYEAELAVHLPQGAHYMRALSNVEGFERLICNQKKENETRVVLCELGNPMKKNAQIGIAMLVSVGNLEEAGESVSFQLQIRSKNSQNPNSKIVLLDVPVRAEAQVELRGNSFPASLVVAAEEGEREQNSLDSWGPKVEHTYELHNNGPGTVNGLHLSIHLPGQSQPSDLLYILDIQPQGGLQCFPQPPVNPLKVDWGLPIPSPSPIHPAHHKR
Chain of Integrin alpha-IIb/beta-3 (P08514 891-1039 limits assumed): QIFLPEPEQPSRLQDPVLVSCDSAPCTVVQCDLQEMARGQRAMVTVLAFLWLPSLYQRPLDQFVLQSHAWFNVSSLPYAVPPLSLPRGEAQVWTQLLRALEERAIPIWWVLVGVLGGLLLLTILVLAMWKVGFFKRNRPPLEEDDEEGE

The first assay addresses Integrin alpha-IIb/beta-3 (Homo sapiens, UniProt P05106+P08514). Briefly: Inhibition of human alphaIIb-beta3 integrin in platelet aggregation assay.
Consider `O=C(NC[C@H](NS(=O)(=O)c1ccccc1)C(=O)O)c1ccc(OCCC2CCNCC2)cc1`, for which 10 nM corresponded to half-maximal inhibition (IC50).

The next assay deals with Integrin alpha-V/beta-3 (Homo sapiens, UniProt P05106+P06756). Briefly: Inhibition of binding to human Vitronectin receptor (integrin alphaV-beta3). Format: protein-complex assay. An outline of the steps: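 Scintillation proximity binding assay with lyophilized wheat germ agglutinin SPA beads. Receptor was αvβ3 integrin purified from HEK 293 cells overexpressing human recombinant αvβ3. Tracer was a 125I-labeled ligand, and test compounds were scored by displacement of its binding.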
Chain of Integrin alpha-V/beta-3 (P05106 27-788 limits assumed): as the sequence (P05106 27-788 limits assumed) above
Chain of Integrin alpha-V/beta-3 (P06756 31-889 limits assumed): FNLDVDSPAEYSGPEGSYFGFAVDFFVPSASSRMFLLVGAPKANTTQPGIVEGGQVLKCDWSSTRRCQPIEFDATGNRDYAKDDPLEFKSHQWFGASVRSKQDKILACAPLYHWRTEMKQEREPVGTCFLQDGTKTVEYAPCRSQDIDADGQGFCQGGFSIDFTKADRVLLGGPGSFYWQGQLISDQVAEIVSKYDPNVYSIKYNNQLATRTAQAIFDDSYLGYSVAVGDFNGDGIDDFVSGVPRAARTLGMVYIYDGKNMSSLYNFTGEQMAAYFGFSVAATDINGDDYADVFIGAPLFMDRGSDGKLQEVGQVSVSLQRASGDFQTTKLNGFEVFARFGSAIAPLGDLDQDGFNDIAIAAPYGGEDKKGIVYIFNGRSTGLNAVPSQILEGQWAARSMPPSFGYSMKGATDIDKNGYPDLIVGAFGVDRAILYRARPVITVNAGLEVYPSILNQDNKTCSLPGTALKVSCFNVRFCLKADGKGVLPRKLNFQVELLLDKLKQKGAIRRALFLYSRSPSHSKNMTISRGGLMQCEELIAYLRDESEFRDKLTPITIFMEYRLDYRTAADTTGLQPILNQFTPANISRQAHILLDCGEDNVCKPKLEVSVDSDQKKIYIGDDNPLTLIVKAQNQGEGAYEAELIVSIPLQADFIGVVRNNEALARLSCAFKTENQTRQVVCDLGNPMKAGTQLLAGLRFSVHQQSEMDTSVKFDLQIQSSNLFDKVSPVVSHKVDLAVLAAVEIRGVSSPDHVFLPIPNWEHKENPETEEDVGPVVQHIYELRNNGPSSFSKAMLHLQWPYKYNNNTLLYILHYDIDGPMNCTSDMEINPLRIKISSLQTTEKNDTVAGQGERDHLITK
Chain of Integrin alpha-V/beta-3 (P06756 891-1048 limits assumed): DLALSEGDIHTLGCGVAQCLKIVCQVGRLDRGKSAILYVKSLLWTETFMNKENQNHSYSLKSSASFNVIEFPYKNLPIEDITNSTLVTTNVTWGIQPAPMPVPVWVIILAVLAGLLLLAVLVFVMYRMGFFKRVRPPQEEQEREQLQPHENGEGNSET
Compound `CCCCS(=O)(=O)N[C@@H](Cc1ccc(OCCCCC2CCNCC2)cc1)C(=O)O` [TIROFIBAN] yielded an IC50 greater than 1000 nM. `O=C(NC[C@H](NS(=O)(=O)c1ccccc1)C(=O)O)c1ccc(N2CCNCC2)cc1` returned an IC50 greater than 1000 nM. `O=C(NC[C@H](NS(=O)(=O)c1ccccc1)C(=O)O)c1ccc(OCCC2CCNCC2)cc1`: the IC50 was greater than 1000 nM. Take `Nc1cccc(CCc2ccc(C(=O)NC[C@H](NS(=O)(=O)c3ccccc3)C(=O)O)cc2)n1`: the IC50 turned out to be 0.08 nM. The same measure, in the same setting: as for `CC1(C)[C@@H]2CC[C@@]1(CS(=O)(=O)N[C@@H](CNC(=O)c1ccc(CCc3ccc4c(n3)NCCC4)cc1)C(=O)O)C(=O)C2`, the figure is 0.11 nM; as for `N=C(N)NCCC[C@H](N)C(=O)NCC(=O)N[C@@H](CC(=O)O)C(=O)O`, greater than 10000 nM. Regarding `O=C(O)CC(NC(=O)CCCCc1ccc2c(n1)NCCC2)c1cncnc1` (stereo not drawn), the half-inhibitory concentration (IC50) worked out at 3.3 nM.

For orientation: IC50 means the concentration needed to halve the response being measured. A lower IC50 goes with higher potency.
